Screens as filed in PubChem BioAssay.
IMP-1 inh-1 = IMP-1 metallo-beta-lactamase inhibitors, primary screen, biochemical, epi-absorbance readout, Pseudomonas aeruginosa enzyme. inhibition, % at 5.6 µM. actives 0.45% (n = 290,000). metallo-beta-lactamase IMP-1 (Pseudomonas aeruginosa). purified IMP-1, nitrocefin hydrolysis, epi-absorbance fluorescence;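 active = inhibition above the mean plus 3 SD of all compounds in the same screening run, cut at about 4.5% in these data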;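 note: 0% = IMP-1 with DMSO and 100% = DMSO wells lacking enzyme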
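System: Purified recombinant IMP-1 metallo-beta-lactamase enzyme | Measured by: Fluorescence quenching readout, ex 480/em 530 nm | Replication: Singlicate | Incubation: 15 min preincubation plus 25 min reaction at 25 °C | Evaluation: Percent inhibition from optical density relative to buffer-blank wells | Benchmarks: DMSO with and without IMP-1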
Mdm2 MdmX PPI = inhibitors of human Mdm2-MdmX association, primary screen, cell-based, luminescence, split luciferase, SaOS-2, uHTS; Protein Mdm4 (Homo sapiens) + E3 ubiquitin-protein ligase Mdm2 (Homo sapiens), …; SaOS-2 split-luciferase Mdm2/MdmX complementation; inhibition, % at 8 µM; actives 3% (n = 330,000); AID 485346, 2010;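 active = inhibition of at least 50% at 8 µM in the primary screen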
Target sequence (O15151 whole entry, looked up): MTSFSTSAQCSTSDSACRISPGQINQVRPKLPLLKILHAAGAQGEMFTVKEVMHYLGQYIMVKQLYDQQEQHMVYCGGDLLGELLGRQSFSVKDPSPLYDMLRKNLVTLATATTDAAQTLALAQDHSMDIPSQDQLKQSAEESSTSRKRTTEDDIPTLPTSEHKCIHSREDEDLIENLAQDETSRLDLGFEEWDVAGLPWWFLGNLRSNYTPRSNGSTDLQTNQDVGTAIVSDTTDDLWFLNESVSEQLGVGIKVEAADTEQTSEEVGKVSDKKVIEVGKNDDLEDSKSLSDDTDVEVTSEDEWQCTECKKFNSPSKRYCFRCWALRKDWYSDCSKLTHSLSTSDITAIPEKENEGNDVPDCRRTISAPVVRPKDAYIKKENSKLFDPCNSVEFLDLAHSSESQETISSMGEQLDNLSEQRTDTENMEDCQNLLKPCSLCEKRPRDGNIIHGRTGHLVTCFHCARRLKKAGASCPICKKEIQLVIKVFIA
Target sequence (Q00987 whole entry, looked up): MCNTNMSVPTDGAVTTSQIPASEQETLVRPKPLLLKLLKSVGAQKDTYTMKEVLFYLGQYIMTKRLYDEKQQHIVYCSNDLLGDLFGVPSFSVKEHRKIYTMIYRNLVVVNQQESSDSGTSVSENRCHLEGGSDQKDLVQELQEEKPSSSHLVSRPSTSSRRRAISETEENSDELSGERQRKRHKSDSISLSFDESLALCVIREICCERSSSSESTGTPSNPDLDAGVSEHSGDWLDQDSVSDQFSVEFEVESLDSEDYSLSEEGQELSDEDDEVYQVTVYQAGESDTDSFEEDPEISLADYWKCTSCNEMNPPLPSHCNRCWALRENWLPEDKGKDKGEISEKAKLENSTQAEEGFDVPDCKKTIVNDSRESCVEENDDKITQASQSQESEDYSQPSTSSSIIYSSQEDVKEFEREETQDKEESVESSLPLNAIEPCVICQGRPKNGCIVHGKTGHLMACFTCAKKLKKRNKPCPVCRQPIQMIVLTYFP
697 NFkB inh = inhibitors of PMA/ionomycin-induced NF-kB reporter, 697 cells, primary screen, B-cell NF-kB inhibitor project, cell-based, luminescence, uHTS | actives 0.33% (n = 330,000) | 697 B-cell NF-kB luciferase reporter, 16 h | inhibition, % at 4 µM; in the data active = inhibition above about 35%
VIM-2 inhibitor = VIM-2 metallo-beta-lactamase inhibitors, primary screen, biochemical, epi-absorbance readout, Pseudomonas aeruginosa enzyme; purified VIM-2, nitrocefin hydrolysis, epi-absorbance fluorescence; inhibition, % at 5.6 µM; actives 0.89% (n = 290,000);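 active = inhibition above the mean of all tested compounds plus 3 SD, cutoff set per screening run, cut at about 7.5% in these data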;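 note: red hydrolysis product quenches plate fluorescence so inhibitors raise well fluorescence; 0% = enzyme with DMSO and 100% = DMSO without enzyme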
aSyn UTR inh = MLPCN primary screen, SNCA 5' untranslated region. alpha-synuclein 5'UTR reporter, inhibitor activity. inhibition, % (tested at 7.5 µM). actives 0.82% (n = 300,000). AID 1813, 2009; in the data active = inhibition above about 60%;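 note: H4 neuroglioblastoma cells stably carrying SNCA 5'UTR luciferase fusion; 0% = DMSO wells and 100% = positive control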
Jurkat NFkB inh = inhibitors of induced NF-kB luciferase reporter, primary screen, TCR NF-kB activation inhibitor project, cell-based, luminescence, uHTS | Jurkat, PMA/ionomycin-induced NF-kB luciferase reporter | inhibition, % at 4 µM | actives 0.53% (n = 330,000) | AID 435003, 2010; in the data active = inhibition above about 50%
IMP-1 inh-2 = IMP-1 metallo-beta-lactamase inhibitors, confirmation, selectivity assay for selective VIM-2 inhibitor project, biochemical, epi-absorbance readout, triplicate; shares compounds with VIM-2 inhibitor; purified IMP-1, nitrocefin hydrolysis, epi-absorbance fluorescence; inhibition, % at 5.6 µM; 1,300 tested, under 10 active; AID 1856, 2009; call rule not given here;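 note: 0% = enzyme with vehicle and 100% = vehicle without enzyme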
VIM-2 FRET ctr = VIM-2 inhibitors in FRET format, confirmation, artefact control for selective VIM-2 inhibitor project, biochemical, epi-absorbance artifact exclusion. shares compounds with VIM-2 inhibitor. purified VIM-2, CCF2 FRET substrate hydrolysis. inhibition, % at 5.6 µM. actives 23% (n = 1,300). AID 1857, 2009;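 active = inhibition above the mean of all tested compounds plus 3 SD, cut at about 19% in these data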;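 note: 0% = VIM-2 plus DMSO and 100% = no enzyme wells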
TEM-1 counter = TEM-1 serine beta-lactamase inhibitors, counter-screen for VIM-2 inhibitor project, biochemical, epi-absorbance, HTS; Purified TEM-1, nitrocefin hydrolysis, epi-absorbance fluorescence; inhibition, % at 5.6 µM; shares compounds with VIM-2 inhibitor; actives 3% (n = 1,300);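 active = inhibition above that campaign's mean inhibition plus 3 SD, cut at about 0.46% in these data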;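 note: 0% = TEM-1 with DMSO and 100% = TEM-1 with 100 µM potassium clavulanate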
VIM-2 inh conf = VIM-2 metallo-beta-lactamase inhibitors, confirmation, biochemical, epi-absorbance, hits shared with IMP-1 screen | purified VIM-2, nitrocefin hydrolysis | shares compounds with VIM-2 inhibitor | actives 96% (n = 1,300) | AID 2187, 2009 | inhibition, % at 5.6 µM;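 active = inhibition of the VIM-2 beta-lactamase enzyme above about 11% from the earlier first-round screen, limit read from the data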;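 note: 0% = VIM-2 with DMSO and 100% = buffer wells without enzyme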
An asterisk follows results filed as active; . = no result shown. A selection: hits, their analogues and other compounds. The true share with any hit is near 4.7%.

SMILES	IMP-1 inh-1	Mdm2 MdmX PPI	697 NFkB inh	VIM-2 inhibitor	aSyn UTR inh	Jurkat NFkB inh	IMP-1 inh-2	VIM-2 FRET ctr	TEM-1 counter	VIM-2 inh conf
O=C(Nc1ccc(Cl)c(S(=O)(=O)N2CCOCC2)c1)c1ccc(Cl)nc1	.	32.8	-31.0	.	.	30.9	.	.	.	.
O=C(COC(=O)Cc1ccc(S(=O)(=O)N2CCOCC2)s1)Nc1ccccc1	.	31.1	12.0	.	.	-2.4	.	.	.	.
COC(=O)c1c(C(=O)OC)c2oc3ccccc3n2c1Cl	-3.0	5.4	4.3	13.7*	8.9	-7.0	-2.0	2.1	-4.8	18.3*
CC1(C)CC(NC(=O)COc2ccc3c4c(c(=O)oc3c2)CCCC4)CC(C)(C)N1	2.4	0.9	6.5	19.9*	11.3	-30.0	-2.9	-1.6	-5.5	25.6*
S=c1[nH]nc(-c2ccco2)n1-c1cccc2ccccc12	-6.9	-11.0	-0.5	19.4*	-1.9	-8.5	-2.4	49.2*	-7.9	32.0*
COc1ccc(C(=O)NC(=O)COC(=O)CCS(=O)(=O)c2ccc(C)cc2)cc1	.	15.5	-29.7	.	.	-2.7	.	.	.	.
Cc1c(OC(C)C(=O)NCCCN2CCOCC2)ccc2c1oc(=O)c1ccccc12 (stereo unspecified)	-1.2	14.1	-6.2	19.3*	14.2	-13.8	-3.1	1.7	-10.9	29.4*
Cc1n[nH]c(C)c1N1C(=O)c2cccc3c(Br)ccc(c23)C1=O	0.9	27.2	7.6	29.0*	-12.5	-2.7	-3.2	-3.9	-5.6	33.4*
COc1ccc(N(C)S(=O)(=O)c2cccc(C(=O)NCc3ccc(C)cc3)c2)cc1	.	-32.7	-10.7	.	.	-2.3	.	.	.	.
CN(C)C(=O)c1ccc(Nc2nc(-c3cccs3)nc3ccccc23)cc1	-1.5	28.2	29.3	21.9*	2.7	-8.0	-3.1	0.2	-6.6	24.8*
Cn1ccnc1SCC(=O)Nc1ccc2nc(SCC(=O)NC3CC3)sc2c1	-1.6	-14.4	8.2	12.7*	-152.3	-80.4	-3.2	36.1*	-5.5	25.1*
O=c1[nH]c(SCc2n[nH]c(=S)n2-c2ccccc2)nc2sc3c(c12)CCC3	-2.4	8.8	20.9	20.9*	-22.1	1.4	-3.2	45.1*	-9.4	29.2*
O=C(CSc1nnc(NC(=O)c2cccc(F)c2)s1)NCC1CCCO1 (stereo unspecified)	-0.5	6.9	-12.0	16.6*	-31.7	-4.6	-2.5	25.8*	-4.7	14.8*
CSc1ncccc1C(=O)Nc1cccc(S(=O)(=O)N2CCCCCC2)c1	.	9.8	-5.6	.	.	-19.0	.	.	.	.
Cc1c(C)c2ccc(OCC(=O)Nc3cccnc3)c(C)c2oc1=O	-2.7	-5.0	2.3	12.3*	-136.6	-85.2	-2.4	-1.3	-13.7	20.9*
CCn1cc([N+](=O)[O-])c(C(=O)N2CCCC2)n1	-1.7	.	.	-0.5	3.8	.	.	.	.	.
Cc1c(OC(C)C(=O)O)ccc2c3c(c(=O)oc12)CCCC3 (stereo unspecified)	-0.1	12.5	4.8	-2.0	3.4	-2.6	.	.	.	.
Fc1cccc(F)c1/C=N/NC(=S)Nc1cccnc1	-1.9	6.7	18.0	2.6	-4.8	8.0	.	.	.	.
Cc1cnc(NC(=O)c2ccc(-c3ccc([N+](=O)[O-])cc3)o2)s1	.	32.4	5.9	.	.	28.4	.	.	.	.
Cn1c(=O)c2c(nc(N3CCCCC3)n2CCNC2=NCCC2)n(C)c1=O	0.3	5.3	4.3	20.2*	-7.2	-1.4	-3.2	2.2	-6.5	36.0*
Nc1nc(=S)c2ncn(C3OC(CO)C(O)C3O)c2[nH]1 (stereo unspecified)	0.4	.	.	21.6*	18.3	.	-1.1	31.0*	-6.2	26.0*
CCCc1cc(=O)oc2c3c(cc(OCC(=O)N[C@@H](CSC)C(=O)O)c12)OC(C)(C)CC3	-3.3	-3.8	9.3	37.0*	11.8	12.8	-2.2	67.8*	-6.9	43.9*
CCCc1cc(=O)oc2c3c(cc(OCC(=O)N[C@@H](C)C(=O)O)c12)OC(C)(C)CC3	-0.1	10.3	8.1	17.5*	-0.4	-25.5	-2.7	40.6*	-3.3	24.4*
CC(c1ccccc1)C1CC(=O)N(c2ccc(C(=O)O)cc2)C1=O (stereo unspecified)	-2.6	5.6	-11.9	-2.9	10.8	10.2	.	.	.	.
N=c1c(S(=O)(=O)c2ccc(Cl)cc2)cc2c(=O)n3ccccc3nc2n1CCN1CCOCC1	-2.6	16.3	3.0	4.8	7.5	-5.3	.	.	.	.
SMILES	IMP-1 inh-1	Mdm2 MdmX PPI	697 NFkB inh	VIM-2 inhibitor	aSyn UTR inh	Jurkat NFkB inh	IMP-1 inh-2	VIM-2 FRET ctr	TEM-1 counter	VIM-2 inh conf
COc1ccc(/C=C2\SC(=S)N(CCC(=O)NCCCn3ccnc3)C2=O)cc1	3.6	16.0	-10.3	1.7	54.3	-21.9	.	.	.	.
CCCN(CCC)CCCNC(=O)c1cc2c(-c3ccc(OC)c(OC)c3)nn(C)c2s1	-4.0	13.4	9.1	12.3*	-35.1	-39.8	-3.5	-3.7	-5.7	23.8*
CCN1CCN(c2ccc(N=Cc3ccccc3O)cc2)CC1	-10.3	-13.8	-3.7	39.6*	-0.8	-15.4	-7.8	-4.9	-6.3	28.0*
COC(=O)c1ccc(-c2ccc(C(=O)N3CCCN(C)CC3)cc2)cc1	-4.3	.	.	13.4*	-1.0	.	-3.9	29.7*	-6.5	21.1*
COc1ccc(C(=O)C2CCCN(S(=O)(=O)C(C)C)C2)c(C)c1 (stereo unspecified)	0.2	-24.0	0.4	-0.8	5.0	-0.7	.	.	.	.
Cc1ccc(CNc2c(C=O)c(=O)[nH]c3ccccc23)cc1	-2.8	10.9	0.6	14.0*	5.5	13.1	-3.0	31.4*	-5.0	21.4*
O=C1COc2ccc(C(=O)CSc3nnc(Cc4cccs4)n3-c3ccccc3)cc2N1	-1.1	10.5	-18.6	2.1	10.4	-18.0	.	.	.	.
Cc1nc(N)sc1-c1csc(Nc2ccccn2)n1	-4.3	.	.	-2.9	-168.4	.	.	.	.	.
CC1=CCC(C(=O)O)(C(=O)N/N=C/c2cccs2)C(c2ccc([N+](=O)[O-])cc2)C1 (stereo unspecified)	-4.2	8.3	15.2	31.0*	-12.7	0.8	-4.0	8.5	-5.5	6.8
